Legend:
Type in all cases: nucleic-acid assay
Nucleic Acid [1] = experiment: Binding affinity to 5'-GCTAAAAAGAAAGAGAGATCG-3'/5'- CGATCTCTCTTTCTTTTTAGC-3' double stranded DNA assessed as melting temperature at 1.5 uM in sodium phosphate buffer at pH 7 by UV spectrophotometric analysis
In short: (§1)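 UV melting of triplexes between each modified TFO and the 21-bp duplex target, in 7 mM sodium phosphate buffer (pH 7.0), 140 mM KCl and 10 mM MgCl₂. Each oligonucleotide at 1.5 µM final. Absorbance followed at 260 nm from 5 °C to 85 °C, scanned at 0.5 °C/min, to give Tm.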

Nucleic Acid [2] = experiment: Binding affinity to 5'-GCTAAAAAGATAGAGAGATCG-3'/5'- CGATCTCTCTATCTTTTTAGC-3' double stranded DNA assessed as melting temperature at 1.5 uM in sodium phosphate buffer at pH 7 by UV spectrophotometric analysis; in short: as §1
Nucleic Acid [3] = experiment: Binding affinity to5'-GCTAAAAAGACAGAGAGATCG-3'/5'- CGATCTCTCTGTCTTTTTAGC-3' double stranded DNA assessed as melting temperature at 1.5 uM in sodium phosphate buffer at pH 7 by UV spectrophotometric analysis; in short: as §1
Nucleic Acid [4] = experiment: Binding affinity to 5'-GCTAAAAAGACAGAGAGATCG-3'/5'- CGATCTCTCTGTCTTTTTAGC-3' double stranded DNA assessed as change in melting temperature at 1.5 uM in sodium phosphate buffer at pH 7 by UV spectrophotometric analysis
Nucleic Acid [5] = experiment: Binding affinity to 5'-GCTAAAAAGAGAGAGAGATCG-3'/5'- CGATCTCTCTCTCTTTTTAGC-3' double stranded DNA assessed as melting temperature at 1.5 uM in sodium phosphate buffer at pH 7 by UV spectrophotometric analysis; in short: as §1
Nucleic Acid [6] = experiment: Binding affinity to 5'-GCTAAAAAGATAGAGAGATCG-3'/5'- CGATCTCTCTATCTTTTTAGC-3' double stranded DNA assessed as melting temperature at 1.9 uM in sodium cacodylate buffer at pH 6.8 by UV spectrophotometric analysis
In short: (§2)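 Each oligonucleotide at 1.9 µM final. Absorbance at 260 nm recorded from 5 °C to 85 °C at 0.5 °C/min; Tm taken from the melting profile.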

Nucleic Acid [7] = experiment: Binding affinity to 5'-GCTAAAAAGACAGAGAGATCG-3'/5'- CGATCTCTCTGTCTTTTTAGC-3' double stranded DNA assessed as melting temperature at 1.9 uM in sodium cacodylate buffer at pH 6.8 by UV spectrophotometric analysis; in short: as §2
Nucleic Acid [8] = experiment: Binding affinity to 5'-GCTAAAAAGAAAGAGAGATCG-3'/5'- CGATCTCTCTTTCTTTTTAGC-3' double stranded DNA assessed as melting temperature at 1.9 uM in sodium cacodylate buffer at pH 6.8 by UV spectrophotometric analysis; in short: as §2
Nucleic Acid [9] = experiment: Binding affinity to 5'-GCTAAAAAGAGAGAGAGATCG-3'/5'- CGATCTCTCTCTCTTTTTAGC-3' double stranded DNA assessed as melting temperature at 1.9 uM in sodium cacodylate buffer at pH 6.8 by UV spectrophotometric analysis; in short: as §2

Compound	Tm (Nucleic Acid [1]) [°C]	Tm (Nucleic Acid [2]) [°C]	Tm (Nucleic Acid [3]) [°C]	ΔTm (Nucleic Acid [4]) [°C]	Tm (Nucleic Acid [5]) [°C]	Tm (Nucleic Acid [6]) [°C]	Tm (Nucleic Acid [7]) [°C]	Tm (Nucleic Acid [8]) [°C]	Tm (Nucleic Acid [9]) [°C]
Cc1cn([C@H]2C[C@H](OP(=O)(O)OC[C@H]3O[C@@H](n4cc(C)c(=O)[nH]c4=O)C[C@@H]3OP(=O)(O)OC[C@H]3O[C@@H](n4cc(C)c(N)nc4=O)C[C@@H]3OP(=O)(O)OC[C@H]3O[C@@H](n4cc(C)c(=O)[nH]c4=O)C[C@@H]3OP(=O)(O)OC[C@H]3O[C@@H](n4cc(C)c(N)nc4=O)C[C@@H]3OP(=O)(O)OC[C@H]3O[C@@H](n4cc(C)c(=O)[nH]c4=O)C[C@@H]3OP(=O)(O)OC[C@H]3O[C@@H](c4cn(-c5ccc(C(=O)O)cc5)nn4)C[C@@H]3OP(=O)(O)OC[C@H]3O[C@@H](n4cc(C)c(=O)[nH]c4=O)C[C@@H]3OP(=O)(O)OC[C@H]3O[C@@H](n4cc(C)c(N)nc4=O)C[C@@H]3OP(=O)(O)OC[C@H]3O[C@@H](n4cc(C)c(=O)[nH]c4=O)C[C@@H]3OP(=O)(O)OC[C@H]3O[C@@H](n4cc(C)c(=O)[nH]c4=O)C[C@@H]3OP(=O)(O)OC[C@H]3O[C@@H](n4cc(C)c(=O)[nH]c4=O)C[C@@H]3OP(=O)(O)OC[C@H]3O[C@@H](n4cc(C)c(=O)[nH]c4=O)C[C@@H]3OP(=O)(O)OC[C@H]3O[C@@H](n4cc(C)c(=O)[nH]c4=O)C[C@@H]3O)[C@@H](COP(=O)(O)O[C@H]3C[C@H](n4cc(C)c(=O)[nH]c4=O)O[C@@H]3CO)O2)c(=O)nc1N	< 10	< 10	21	11	< 10	–	–	–	–
Cc1cn([C@H]2C[C@H](OP(=O)(O)OC[C@H]3O[C@@H](n4cc(C)c(=O)[nH]c4=O)C[C@@H]3OP(=O)(O)OC[C@H]3O[C@@H](n4cc(C)c(N)nc4=O)C[C@@H]3OP(=O)(O)OC[C@H]3O[C@@H](n4cc(C)c(=O)[nH]c4=O)C[C@@H]3OP(=O)(O)OC[C@H]3O[C@@H](n4cc(C)c(N)nc4=O)C[C@@H]3OP(=O)(O)OC[C@H]3O[C@@H](n4cc(C)c(=O)[nH]c4=O)C[C@@H]3OP(=O)(O)OC[C@H]3O[C@@H](n4cc(C)c(=O)[nH]c4=O)C[C@@H]3OP(=O)(O)OC[C@H]3O[C@@H](n4cc(C)c(=O)[nH]c4=O)C[C@@H]3OP(=O)(O)OC[C@H]3O[C@@H](n4cc(C)c(N)nc4=O)C[C@@H]3OP(=O)(O)OC[C@H]3O[C@@H](n4cc(C)c(=O)[nH]c4=O)C[C@@H]3OP(=O)(O)OC[C@H]3O[C@@H](n4cc(C)c(=O)[nH]c4=O)C[C@@H]3OP(=O)(O)OC[C@H]3O[C@@H](n4cc(C)c(=O)[nH]c4=O)C[C@@H]3OP(=O)(O)OC[C@H]3O[C@@H](n4cc(C)c(=O)[nH]c4=O)C[C@@H]3OP(=O)(O)OC[C@H]3O[C@@H](n4cc(C)c(=O)[nH]c4=O)C[C@@H]3O)[C@@H](COP(=O)(O)O[C@H]3C[C@H](n4cc(C)c(=O)[nH]c4=O)O[C@@H]3CO)O2)c(=O)nc1N	44	17	25	–	20	21	28	45	22
Cc1cn([C@H]2C[C@H](OP(=O)(O)OC[C@H]3O[C@@H](n4cc(C)c(=O)[nH]c4=O)C[C@@H]3OP(=O)(O)OC[C@H]3O[C@@H](n4cc(C)c(N)nc4=O)C[C@@H]3OP(=O)(O)OC[C@H]3O[C@@H](n4cc(C)c(=O)[nH]c4=O)C[C@@H]3OP(=O)(O)OC[C@H]3O[C@@H](n4cc(C)c(N)nc4=O)C[C@@H]3OP(=O)(O)OC[C@H]3O[C@@H](n4cc(C)c(=O)[nH]c4=O)C[C@@H]3OP(=O)(O)OC[C@H]3O[C@@H](c4cn(-c5ccc(NC(N)=O)cc5)nn4)C[C@@H]3OP(=O)(O)OC[C@H]3O[C@@H](n4cc(C)c(=O)[nH]c4=O)C[C@@H]3OP(=O)(O)OC[C@H]3O[C@@H](n4cc(C)c(N)nc4=O)C[C@@H]3OP(=O)(O)OC[C@H]3O[C@@H](n4cc(C)c(=O)[nH]c4=O)C[C@@H]3OP(=O)(O)OC[C@H]3O[C@@H](n4cc(C)c(=O)[nH]c4=O)C[C@@H]3OP(=O)(O)OC[C@H]3O[C@@H](n4cc(C)c(=O)[nH]c4=O)C[C@@H]3OP(=O)(O)OC[C@H]3O[C@@H](n4cc(C)c(=O)[nH]c4=O)C[C@@H]3OP(=O)(O)OC[C@H]3O[C@@H](n4cc(C)c(=O)[nH]c4=O)C[C@@H]3O)[C@@H](COP(=O)(O)O[C@H]3C[C@H](n4cc(C)c(=O)[nH]c4=O)O[C@@H]3CO)O2)c(=O)nc1N	12	13	24	11	13	18	29	18	17
Cc1ccc(-n2cc([C@H]3C[C@H](OP(=O)(O)OC[C@H]4O[C@@H](n5cc(C)c(=O)[nH]c5=O)C[C@@H]4OP(=O)(O)OC[C@H]4O[C@@H](n5cc(C)c(N)nc5=O)C[C@@H]4OP(=O)(O)OC[C@H]4O[C@@H](n5cc(C)c(=O)[nH]c5=O)C[C@@H]4OP(=O)(O)OC[C@H]4O[C@@H](n5cc(C)c(=O)[nH]c5=O)C[C@@H]4OP(=O)(O)OC[C@H]4O[C@@H](n5cc(C)c(=O)[nH]c5=O)C[C@@H]4OP(=O)(O)OC[C@H]4O[C@@H](n5cc(C)c(=O)[nH]c5=O)C[C@@H]4OP(=O)(O)OC[C@H]4O[C@@H](n5cc(C)c(=O)[nH]c5=O)C[C@@H]4O)[C@@H](COP(=O)(O)O[C@H]4C[C@H](n5cc(C)c(=O)[nH]c5=O)O[C@@H]4COP(=O)(O)O[C@H]4C[C@H](n5cc(C)c(N)nc5=O)O[C@@H]4COP(=O)(O)O[C@H]4C[C@H](n5cc(C)c(=O)[nH]c5=O)O[C@@H]4COP(=O)(O)O[C@H]4C[C@H](n5cc(C)c(N)nc5=O)O[C@@H]4COP(=O)(O)O[C@H]4C[C@H](n5cc(C)c(=O)[nH]c5=O)O[C@@H]4COP(=O)(O)O[C@H]4C[C@H](n5cc(C)c(N)nc5=O)O[C@@H]4COP(=O)(O)O[C@H]4C[C@H](n5cc(C)c(=O)[nH]c5=O)O[C@@H]4CO)O3)nn2)cc1	< 10	13	21	–	< 10	–	–	–	–
Cc1cn([C@H]2C[C@H](OP(=O)(O)OC[C@H]3O[C@@H](n4cc(C)c(=O)[nH]c4=O)C[C@@H]3OP(=O)(O)OC[C@H]3O[C@@H](n4cc(C)c(N)nc4=O)C[C@@H]3OP(=O)(O)OC[C@H]3O[C@@H](n4cc(C)c(=O)[nH]c4=O)C[C@@H]3OP(=O)(O)OC[C@H]3O[C@@H](n4cc(C)c(N)nc4=O)C[C@@H]3OP(=O)(O)OC[C@H]3O[C@@H](n4cc(C)c(=O)[nH]c4=O)C[C@@H]3OP(=O)(O)OC[C@H]3O[C@@H](c4cn(-c5ccc(N)cc5)nn4)C[C@@H]3OP(=O)(O)OC[C@H]3O[C@@H](n4cc(C)c(=O)[nH]c4=O)C[C@@H]3OP(=O)(O)OC[C@H]3O[C@@H](n4cc(C)c(N)nc4=O)C[C@@H]3OP(=O)(O)OC[C@H]3O[C@@H](n4cc(C)c(=O)[nH]c4=O)C[C@@H]3OP(=O)(O)OC[C@H]3O[C@@H](n4cc(C)c(=O)[nH]c4=O)C[C@@H]3OP(=O)(O)OC[C@H]3O[C@@H](n4cc(C)c(=O)[nH]c4=O)C[C@@H]3OP(=O)(O)OC[C@H]3O[C@@H](n4cc(C)c(=O)[nH]c4=O)C[C@@H]3OP(=O)(O)OC[C@H]3O[C@@H](n4cc(C)c(=O)[nH]c4=O)C[C@@H]3O)[C@@H](COP(=O)(O)O[C@H]3C[C@H](n4cc(C)c(=O)[nH]c4=O)O[C@@H]3CO)O2)c(=O)nc1N	12	18	23	–	< 10	–	–	–	–
CC(=O)NCCn1cc([C@H]2C[C@H](OP(=O)(O)OC[C@H]3O[C@@H](n4cc(C)c(=O)[nH]c4=O)C[C@@H]3OP(=O)(O)OC[C@H]3O[C@@H](n4cc(C)c(N)nc4=O)C[C@@H]3OP(=O)(O)OC[C@H]3O[C@@H](n4cc(C)c(=O)[nH]c4=O)C[C@@H]3OP(=O)(O)OC[C@H]3O[C@@H](n4cc(C)c(=O)[nH]c4=O)C[C@@H]3OP(=O)(O)OC[C@H]3O[C@@H](n4cc(C)c(=O)[nH]c4=O)C[C@@H]3OP(=O)(O)OC[C@H]3O[C@@H](n4cc(C)c(=O)[nH]c4=O)C[C@@H]3OP(=O)(O)OC[C@H]3O[C@@H](n4cc(C)c(=O)[nH]c4=O)C[C@@H]3O)[C@@H](COP(=O)(O)O[C@H]3C[C@H](n4cc(C)c(=O)[nH]c4=O)O[C@@H]3COP(=O)(O)O[C@H]3C[C@H](n4cc(C)c(N)nc4=O)O[C@@H]3COP(=O)(O)O[C@H]3C[C@H](n4cc(C)c(=O)[nH]c4=O)O[C@@H]3COP(=O)(O)O[C@H]3C[C@H](n4cc(C)c(N)nc4=O)O[C@@H]3COP(=O)(O)O[C@H]3C[C@H](n4cc(C)c(=O)[nH]c4=O)O[C@@H]3COP(=O)(O)O[C@H]3C[C@H](n4cc(C)c(N)nc4=O)O[C@@H]3COP(=O)(O)O[C@H]3C[C@H](n4cc(C)c(=O)[nH]c4=O)O[C@@H]3CO)O2)nn1	14	14	20	–	< 10	–	–	–	–
